Experimental data from different studies.
Compare with care: the assays were run in different laboratories.

With `COc1ccc2nccc(N3CCc4c(cc(Cn5ccnc5)cc4-c4cn(C)nc4C(F)(F)F)C3=O)c2c1` the Vd was 1 L/kg (male CD-1 mouse; plasma; intravenous; 3 mg/kg).
With `COc1ccc(C(O)COc2ccc(-c3csc(-c4ccc(OCC(O)c5ccc(OC)c(OC)c5)cc4)n3)cc2)cc1OC` (centres unmarked) the Vd was 1.5 L/kg (C57BL/6 mouse; plasma; intravenous; 3 mg/kg).
`CC(C)(C)c1ccc(O)c(CN(Cc2cc(C(C)(C)C)ccc2O)C2CCC(NC(N)=O)CC2)c1` (centres unmarked) has a Vd of 5.6 L (male C57BL/6 mouse; plasma; intraperitoneal; 25 mg/kg; single dose).
With `COc1nc(-c2cc(C)c(N[C@@H](C)c3ccc(F)cc3)nn2)ccc1-n1cnc(C)c1` the Vd was 1.02 L/kg (male CD-1 mouse; plasma; intravenous; 1 mg/kg; single dose).
`C=CC(=O)N1CC2CC(n3nc(-c4ccc(C(=O)Nc5ccccn5)cc4)c4c(N)ncnc43)CC2C1` (centres unmarked) gave a Vd of 0.67 L/kg (male BALB/c mouse; plasma; intravenous; 1 mg/kg).
For `CC[C@H](C)[C@@H]1NC(=O)[C@@](C)(NC(=O)[C@H](CCCNC(=N)N)NC(=O)[C@H](CC(C)C)NC(=O)[C@@H](NC(=O)[C@H](CCC(N)=O)NC(=O)[C@H](CC(C)C)NC(C)=O)[C@@H](C)O)CCCC=CCCC[C@@](C)(C(=O)N[C@@H](CC(C)C)C(=O)N[C@@H](Cc2ccc3ccccc3c2)C(N)=O)NC(=O)[C@H](CCCNC(=N)N)NC(=O)[C@H](CCC(N)=O)NC1=O`, the Vd was 0.0692 L/kg (male BALB/c mouse; plasma; intravenous; 5 mg/kg).
`CCc1cc(C(=O)NC)c2nccc(N3CCc4c(cc(Cn5ccnc5)cc4-c4cn(C)nc4C(F)(F)F)C3=O)c2c1` gave a Vd of 0.4 L/kg (male CD-1 mouse; plasma; intravenous; 3 mg/kg).
With `CN1CCC(c2ccccc2CC(C)(C)Nc2nc(N3CCOCC3)nc(-n3c(C(F)F)nc4ccccc43)n2)CC1` the Vd was 5.61 L/kg (mouse; plasma; intravenous; 10 mg/kg; single dose).
For `CCc1cc(OC)c2nccc(N3CCc4c(cc(Cn5ccnc5)cc4-c4cn(C)nc4C(F)(F)F)C3=O)c2c1`, the Vd was 0.7 L/kg (male CD-1 mouse; plasma; intravenous; 3 mg/kg).
With `CNCCN(C)c1cc(C#N)cc(CCc2cc(C)cc(N)n2)c1` the Vd was 44 L/kg (male BALB/c mouse; brain; intravenous; 2 mg/kg).
The Vd of `CCNc1nc2c(c(N3CC(=O)Nc4cc(OC)ccc43)n1)CCC2` is reported as 4.7 L/kg (female C57BL/6 mouse; plasma; intravenous; 4 mg/kg; single dose).
